Measured values: ChEMBL document CHEMBL1140227, “Histone deacetylase inhibitors through click chemistry” (J Med Chem, 2008)

Assays:
Type in all cases: functional
HCT-116 = assay: Growth inhibition of human HCT116 cells at 10 uM relative to control; conditions: values are per cent of control
Procedure, shortened: (§1)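 Single-dose preliminary screen in the NCI human cancer cell line panel, run by the NIH. Percent inhibition of cell line growth was calculated by comparison with untreated samples.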

HCT-15 = assay: Growth inhibition of human HCT15 cells at 10 uM relative to control; conditions: values are per cent of control; procedure, shortened: as §1
HT-29 = assay: Growth inhibition of human HT-29 cells at 10 uM relative to control; conditions: values are per cent of control; procedure, shortened: as §1
KM12 = assay: Growth inhibition of human KM12 cells at 10 uM relative to control; conditions: values are per cent of control; procedure, shortened: as §1
SW-620 = assay: Growth inhibition of human SW620 cells at 10 uM relative to control; conditions: values are per cent of control
Procedure, shortened: (§2)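 Single-dose NCI human tumour cell line screen, run by the NIH. Percent inhibition of cell line growth was calculated by comparison with untreated samples.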

BT-549 = assay: Growth inhibition of human BT549 cells at 10 uM relative to control; conditions: values are per cent of control; procedure, shortened: as §1
[1] = Growth inhibition of human Hs 578T cells at 10 uM relative to control; conditions: values are per cent of control; procedure, shortened: as §1
MCF7 = assay: Growth inhibition of human MCF7 cells at 10 uM relative to control; conditions: values are per cent of control; procedure, shortened: as §1
MDA-MB-231 = assay: Growth inhibition of human MDA-MB-231 cells at 10 uM relative to control; conditions: values are per cent of control; procedure, shortened: as §1
MDA-MB-435 = assay: Growth inhibition of human MDA-MB-435 cells at 10 uM relative to control; conditions: values are per cent of control; procedure, shortened: as §1
MDA-MB-468 = assay: Growth inhibition of human MDA-MB-468 cells at 10 uM relative to control; conditions: values are per cent of control; procedure, shortened: as §1
NCI/ADR-RES = assay: Growth inhibition of human NCI/ADR-RES cells at 10 uM relative to control; conditions: values are per cent of control; procedure, shortened: as §1
T47D = assay: Growth inhibition of human T47D cells at 10 uM relative to control; conditions: values are per cent of control; procedure, shortened: as §2
IGROV-1 = assay: Growth inhibition of human IGROV1 cells at 10 uM relative to control; conditions: values are per cent of control; procedure, shortened: as §1
OVCAR-4 = assay: Growth inhibition of human OVCAR4 cells at 10 uM relative to control; conditions: values are per cent of control; procedure, shortened: as §1
OVCAR-5 = assay: Growth inhibition of human OVCAR5 cells at 10 uM relative to control; conditions: values are per cent of control; procedure, shortened: as §1
OVCAR-8 = assay: Growth inhibition of human OVCAR8 cells at 10 uM relative to control; conditions: values are per cent of control; procedure, shortened: as §1
SK-OV-3 = assay: Growth inhibition of human SKOV3 cells at 10 uM relative to control; conditions: values are per cent of control; procedure, shortened: as §1
CCRF-CEM = assay: Growth inhibition of human CCRF-CEM cells at 10 uM relative to control; conditions: values are per cent of control; procedure, shortened: as §1
HL-60(TB) = assay: Growth inhibition of human HL-60(TB) cells at 10 uM relative to control; conditions: read-out: INH
Procedure, shortened: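 Single-dose cell line screen run by the NCI (NIH) in its human cancer cell line panel, which includes the leukemia line HL-60(TB). Percent growth inhibition was calculated by comparison with untreated samples.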

K562 = assay: Growth inhibition of human K562 cells at 10 uM relative to control; conditions: values are per cent of control; procedure, shortened: as §1
MOLT-4 = assay: Growth inhibition of human MOLT4 cells at 10 uM relative to control; conditions: values are per cent of control; procedure, shortened: as §1
[2] = Growth inhibition of human RPMI8266 cells at 10 uM relative to control; conditions: values are per cent of control; procedure, shortened: as §1
786-0 = assay: Growth inhibition of human 786-0 cells at 10 uM relative to control; conditions: values are per cent of control; procedure, shortened: as §1
A498 = assay: Growth inhibition of human A498 cells at 10 uM relative to control; conditions: values are per cent of control; procedure, shortened: as §1
ACHN = assay: Growth inhibition of human ACHN cells at 10 uM relative to control; conditions: values are per cent of control; procedure, shortened: as §1
CAKI-1 = assay: Growth inhibition of human Caki1 cells at 10 uM relative to control; conditions: values are per cent of control; procedure, shortened: as §1
SN12C = assay: Growth inhibition of human SN12C cells at 10 uM relative to control; conditions: values are per cent of control; procedure, shortened: as §1
TK-10 = assay: Growth inhibition of human TK10 cells at 10 uM relative to control; conditions: values are per cent of control; procedure, shortened: as §2
UO-31 = assay: Growth inhibition of human UO31 cells at 10 uM relative to control; conditions: values are per cent of control; procedure, shortened: as §2
LOX IMVI = assay: Growth inhibition of human LOXIMVI cells at 10 uM relative to control; conditions: values are per cent of control; procedure, shortened: as §1
M14 = assay: Growth inhibition of human M14 cells at 10 uM relative to control; conditions: values are per cent of control; procedure, shortened: as §1
Malme-3M = assay: Growth inhibition of human MALME-3M cells at 10 uM relative to control; conditions: values are per cent of control; procedure, shortened: as §1
SK-MEL-2 = assay: Growth inhibition of human SK-MEL-2 cells at 10 uM relative to control; conditions: values are per cent of control; procedure, shortened: as §1
SK-MEL-28 = assay: Growth inhibition of human SK-MEL-28 cells at 10 uM relative to control; conditions: values are per cent of control; procedure, shortened: as §1
UACC-257 = assay: Growth inhibition of human UACC257 cells at 10 uM relative to control; conditions: values are per cent of control; procedure, shortened: as §2
UACC-62 = assay: Growth inhibition of human UACC62 cells at 10 uM relative to control; conditions: values are per cent of control; procedure, shortened: as §2
DU-145 = assay: Growth inhibition of human DU145 cells at 10 uM relative to control; conditions: values are per cent of control; procedure, shortened: as §1
PC-3 = assay: Growth inhibition of human PC3 cells at 10 uM relative to control; conditions: values are per cent of control; procedure, shortened: as §1
SF-268 = assay: Growth inhibition of human SF268 cells at 10 uM relative to control; conditions: values are per cent of control; procedure, shortened: as §1
SF-295 = assay: Growth inhibition of human SF295 cells at 10 uM relative to control; conditions: values are per cent of control; procedure, shortened: as §1
SF-539 = assay: Growth inhibition of human SF539 cells at 10 uM relative to control; conditions: values are per cent of control; procedure, shortened: as §1
SNB-19 = assay: Growth inhibition of human SNB19 cells at 10 uM relative to control; conditions: values are per cent of control; procedure, shortened: as §1
SNB-75 = assay: Growth inhibition of human SNB75 cells at 10 uM relative to control; conditions: values are per cent of control; procedure, shortened: as §2
U-251 = assay: Growth inhibition of human U251 cells at 10 uM relative to control; conditions: values are per cent of control; procedure, shortened: as §2
cells [3] = conditions: Homo sapiens, Cancer cell lines
cells [4] = conditions: Homo sapiens, Cancer cell lines; remark: listed apart in the source
Leukemia cell = assay: cells; conditions: Homo sapiens
cells [5] = conditions: Homo sapiens, Cancer cell lines; remark: listed apart in the source
Melanoma cell = assay: cells; conditions: Homo sapiens
cells [6] = conditions: Homo sapiens, Cancer cell lines; remark: listed apart in the source
cells [7] = conditions: Homo sapiens, Cancer cell lines; remark: listed apart in the source
A549 = assay: Growth inhibition of human A549 cells at 10 uM relative to control; conditions: values are per cent of control; procedure, shortened: as §1
EKVX = assay: Growth inhibition of human EKVX cells at 10 uM relative to control; conditions: values are per cent of control; procedure, shortened: as §1
HOP-62 = assay: Growth inhibition of human HOP62 cells at 10 uM relative to control; conditions: values are per cent of control; procedure, shortened: as §1
HOP-92 = assay: Growth inhibition of human HOP92 cells at 10 uM relative to control; conditions: values are per cent of control; procedure, shortened: as §1
NCI-H226 = assay: Growth inhibition of human NCI-H226 cells at 10 uM relative to control; conditions: values are per cent of control; procedure, shortened: as §1
NCI-H23 = assay: Growth inhibition of human NCI-H23 cells at 10 uM relative to control; conditions: values are per cent of control; procedure, shortened: as §1
NCI-H322M = assay: Growth inhibition of human NCI-H322M cells at 10 uM relative to control; conditions: values are per cent of control; procedure, shortened: as §1
NCI-H460 = assay: Growth inhibition of human NCI-H460 cells at 10 uM relative to control; conditions: values are per cent of control; procedure, shortened: as §1
NCI-H522 = assay: Growth inhibition of human NCI-H522 cells at 10 uM relative to control; conditions: values are per cent of control; procedure, shortened: as §1
COLO 205 = assay: Growth inhibition of human COLO205 cells at 10 uM relative to control; conditions: values are per cent of control; procedure, shortened: as §1
HCC 2998 = assay: Growth inhibition of human HCC2998 cells at 10 uM relative to control; conditions: values are per cent of control; procedure, shortened: as §1

## O=C(/C=C/c1cn(CC(=O)Nc2ccccc2)nn1)NO
HCT-116
  growth, % of control at 10 µM: 55.3%
HCT-15
  growth, % of control at 10 µM: 105%
HT-29
  growth, % of control at 10 µM: 51.9%
KM12
  growth, % of control at 10 µM: 76%
SW-620
  growth, % of control at 10 µM: 91.5%
BT-549
  growth, % of control at 10 µM: 83.6%
[1]
  growth, % of control at 10 µM: 84.2%
MCF7
  growth, % of control at 10 µM: 95.8%
MDA-MB-231
  growth, % of control at 10 µM: 104%
MDA-MB-435
  growth, % of control at 10 µM: 63.4%
MDA-MB-468
  growth, % of control at 10 µM: 64.2%
NCI/ADR-RES
  growth, % of control at 10 µM: 13.4%
T47D
  growth, % of control at 10 µM: 56.6%
IGROV-1
  growth, % of control at 10 µM: 86.4%
OVCAR-4
  growth, % of control at 10 µM: 83.7%
OVCAR-5
  growth, % of control at 10 µM: 79%
OVCAR-8
  growth, % of control at 10 µM: 51.9%
SK-OV-3
  growth, % of control at 10 µM: 79.5%
CCRF-CEM
  growth, % of control at 10 µM: 57.1%
HL-60(TB)
  growth, % of control at 10 µM: 153%
K562
  growth, % of control at 10 µM: 86%
MOLT-4
  growth, % of control at 10 µM: 62.2%
[2]
  growth, % of control at 10 µM: 64.2%
786-0
  growth, % of control at 10 µM: 69.5%
A498
  growth, % of control at 10 µM: 105%
ACHN
  growth, % of control at 10 µM: 113%
CAKI-1
  growth, % of control at 10 µM: 81.7%
SN12C
  growth, % of control at 10 µM: 89%
TK-10
  growth, % of control at 10 µM: 101%
UO-31
  growth, % of control at 10 µM: 74%
LOX IMVI
  growth, % of control at 10 µM: 95.4%
M14
  growth, % of control at 10 µM: 60%
Malme-3M
  growth, % of control at 10 µM: 21.4%
SK-MEL-2
  growth, % of control at 10 µM: 51.1%
SK-MEL-28
  growth, % of control at 10 µM: 93.4%
UACC-257
  growth, % of control at 10 µM: 54.4%
UACC-62
  growth, % of control at 10 µM: 70.8%
DU-145
  growth, % of control at 10 µM: 87.8%
PC-3
  growth, % of control at 10 µM: 79.7%
SF-268
  growth, % of control at 10 µM: 66.8%
SF-295
  growth, % of control at 10 µM: 81.3%
SF-539
  growth, % of control at 10 µM: 107%
SNB-19
  growth, % of control at 10 µM: 105%
SNB-75
  growth, % of control at 10 µM: 88.5%
U-251
  growth, % of control at 10 µM: 86.6%
Cells [3]
  growth percent at 10 µM: 71%
Cells [4]
  inhibition at 10 µM: 74%
Leukemia cell
  inhibition at 10 µM: 84%
Cells [5]
  growth percent at 10 µM: 90%
Melanoma cell
  inhibition at 10 µM: 69%
Cells [6]
  inhibition at 10 µM: 89%
Cells [7]
  inhibition at 10 µM: 68%
A549
  growth, % of control at 10 µM: 91.2%
EKVX
  growth, % of control at 10 µM: 70.5%
HOP-62
  growth, % of control at 10 µM: 43.1%
HOP-92
  growth, % of control at 10 µM: 67.8%
NCI-H226
  growth, % of control at 10 µM: 94.1%
NCI-H23
  growth, % of control at 10 µM: 82.8%
NCI-H322M
  growth, % of control at 10 µM: 41.8%
NCI-H460
  growth, % of control at 10 µM: 86.1%
NCI-H522
  growth, % of control at 10 µM: 41%
COLO 205
  growth, % of control at 10 µM: 117%
HCC 2998
  growth, % of control at 10 µM: 83.5%
